Data: ChEMBL document CHEMBL1130386, “Structure-activity relationship of newly synthesized quinoline derivatives for reversal of multidrug resistance in cancer” (1997)

System: K562
Test: MDR-reversing activity in K562/ADM cells at 1 uM concentration of [3H]-VCR (vincristine), activity expressed relative to verapamil.
Format: functional, Homo sapiens
Summary of the method: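 K562/ADM cells at 1.5 × 10^6/mL in growth medium with 10 mM HEPES were incubated at 37 °C with 30 nM [3H]VCR (5.6 Ci/mmol), with or without modulator (1 µM) or verapamil. At intervals, aliquots were spun through a 4:1 silicone oil/liquid paraffin layer. Pellets were lysed overnight in 0.5 N KOH and counted by liquid scintillation. Intracellular VCR was scaled to verapamil.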

Row | SMILES | Activity [%]
1 | OC(COc1cccc2ncccc12)CN1CCN(C(c2ccc(F)cc2)c2ccc(F)cc2)CC1 (stereo unspecified) | 265
2 | OC(COc1cccc2ncccc12)CN1CCN(C(c2ccccc2)c2cccs2)CC1 (stereo unspecified) | 428
3 | O=C(C1c2ccccc2-c2ccccc21)N1CCN(CC(O)COc2cccc3ncccc23)CC1 (stereo unspecified) | 213
4 | OC(COc1cccc2ncccc12)CN1CCNCC1 (stereo unspecified) | 65
5 | OC(COc1cccc2ncccc12)CN1CCN(C2c3ccccc3COc3ccccc32)CC1 (stereo unspecified) | 414
6 | OC(COc1ccccc1)CN1CCN(C(c2ccccc2)c2ccccc2)CC1 (stereo unspecified) | 56
7 | OC(COc1cccc2ncccc12)CN1CCN(C2c3ccccc3CCc3cccnc32)CC1 (stereo unspecified) | 316
8 | OC(CNCCC(c1ccccc1)c1ccccc1)COc1cccc2ncccc12 (stereo unspecified) | 343
9 | CN1CCN(CC(O)COc2cccc3ncccc23)CC1 (stereo unspecified) | 47
10 | O=C(C1c2ccccc2Oc2ccccc21)N1CCN(CC(O)COc2cccc3ncccc23)CC1 (stereo unspecified) | 279
11 | CCCCCCCCCCCCCCCCCCN1CCN(CC(O)COc2cccc3ncccc23)CC1 (stereo unspecified) | 55
12 | OC(COc1cccc2ccccc12)CN1CCN(C(c2ccccc2)c2ccccc2)CC1 (stereo unspecified) | 32
13 | OC(COc1cccc2ncccc12)CN1CCC(=C(c2ccc(F)cc2)c2ccc(F)cc2)CC1 (stereo unspecified) | 246
14 | O=C(C(c1ccccc1)c1ccccc1)N1CCN(CC(O)COc2cccc3ncccc23)CC1 (stereo unspecified) [DOFEQUIDAR] | 381
15 | OC(COc1cccc2ncccc12)CN1CCN(Cc2ccccc2)CC1 (stereo unspecified) | 123
16 | O=C1C(=O)N(C2c3ccccc3CCc3ccccc32)CCN1CC(O)COc1cccc2ncccc12 (stereo unspecified) | 81
17 | OC(COc1cccc2ncccc12)CN1CCN(C(c2ccccc2)c2ccc(Cl)cc2)CC1 (stereo unspecified) | 243
18 | OC(COc1cccc2ncccc12)CN1CCN(CC(c2ccccc2)c2ccccc2)CC1 (stereo unspecified) | 327
19 | OC(COc1cccc2ncccc12)CN1CCC(=C(c2ccccc2)c2ccccc2)CC1 (stereo unspecified) | 309
20 | COc1ccc(C(c2ccc(OC)cc2)N2CCN(CC(O)COc3cccc4ncccc34)CC2)cc1 (stereo unspecified) | 260
21 | OC(COc1cccc2ncccc12)CN1CCC(=C2c3ccccc3CCc3ccccc32)CC1 (stereo unspecified) | 374
22 | OC(COc1cccc2ncccc12)CN1CCN(C2c3ccccc3-c3ccccc32)CC1 (stereo unspecified) | 229
23 | O=C(C(c1ccc(F)cc1)c1ccc(F)cc1)N1CCN(CC(O)COc2cccc3ncccc23)CC1 (stereo unspecified) | 263
24 | OC(COc1cccc2ncccc12)CN1CCN(C(c2ccccc2)c2ccccc2)CC1 (stereo unspecified) | 358
25 | OC(CNCC(c1ccccc1)c1ccccc1)COc1cccc2ncccc12 (stereo unspecified) | 117
26 | OC(COc1cccc2ncccc12)CN1CCN(C2c3ccccc3CCc3ccccc32)CC1 (stereo unspecified) | 371
